# Results reported in ChEMBL document CHEMBL1154907, “Synthesis and preclinical evaluations of 2-(2-fluorophenyl)-6,7-methylenedioxyquinolin-4-one monosodium phosphate (CHM-1-P-Na) as a potent antitumor agent” (J Med Chem, 2010).
# Assay: AUC (0 to infinity) in CD1 mouse at 10 mg/kg, ip
# Format: ADME, organism-based
# Parameters: dose 10 mg/kg, route intraperitoneal, time infinity
# Settings: plasma
# In short: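 Male CD-1 (Crl.) mice (22-24 g), single 10 mg/kg dose. Prodrug in 9% NaHCO3/water (1 mg/mL) given iv by tail vein or po by gavage after 4 h fast; parent given ip in cremophor/DMSO/saline 20/5/75 (2 mg/mL). Plasma sampled to 27 h, three mice per time point, acetonitrile precipitation, LC-MS/MS (ESI positive); parameters from mean plasma concentrations.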
smiles,measurement,value
O=c1cc(-c2ccccc2F)[nH]c2cc3c(cc12)OCO3,AUC(0-inf),417 ng·h/mL
